High-throughput results: PubChem, several laboratories
Dynein transport: inhibitors of GR-EGFP nuclear translocation, primary screen, dynein cargo transport inhibitor project, imaging, high-content, 3617.4 mouse cells | test concentration mostly 20 µM; stimulated with dexamethasone, 1 µM; stronger effect = lower value | 220,000 tested, 0.47% active | z-score, hits read low;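 active means plate z-score of nuclear minus cytoplasmic receptor signal below a set negative limit, without overly bright fluorescence or cell loss, cut at about -3.5 in these data, passing the limit was not always enough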;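 further: z-score of nuclear minus cytoplasmic ring GR-EGFP intensity difference per well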
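medium = tetracycline-free induction medium containing charcoal-stripped FBS | also added = 1.0 µM final dexamethasone stimulus | schedule = 48 h induction, 1 h compound, 30 min dex at 37 °C | technique = fixed, Hoechst-stained cells imaged at 10x for EGFP | measure = GR-EGFP nuclear translocation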
XBP1 UPR activ: activators of adaptive XBP1 UPR arm, primary screen, cell-based, CHO-XBP1 luciferase reporter, luminescence, uHTS | activation, % at 20 µM | 330,000 tested, 0.33% active | IRE1-XBP1 UPR activation; percent of tunicamycin response, DMSO as zero;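 active means versus positive control, 20 µM dose yields 30% or more activation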;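 further: 100% = tunicamycin at 10 µg/mL and 0% = DMSO only wells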
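Material: CHO cell line with stable XBP1 luciferase reporter; schedule: 16-18 h cell attachment at 37 °C, then 6 h compound exposure; signal: glow luminescence from Steady-Glo reagent; medium: serum-containing F12 medium, 10% FBS; benchmarks: tunicamycin 10 µg/mL and vehicle-only wells; read-out: percent activation relative to tunicamycin reference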
L major viab: Leishmania major promastigote growth inhibition, primary screen; inhibition, % at 10 µM; 200,000 tested, 9% active; Leishmania major promastigotes, resazurin fluorescence viability; in the data active means inhibition above about 50%;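 further: promastigotes grown with compound for 44 hours at 28 °C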
UPR CHOP act: activators of apoptotic CHOP UPR arm, primary screen, cell-based, CHO-CHOP luciferase reporter, luminescence, uHTS. UPR activation; percent of tunicamycin response over DMSO baseline. activation, % at 10 µM. 330,000 tested, 0.34% active. AID 449763, 2010;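 active means at 10 µM dose, activation of 40% or more, normalized to positive control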;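 further: 100% = tunicamycin at 10 µg/mL and 0% = DMSO alone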
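assay system = CHO CHOP reporter cells | amount = 500 CHO-CHOP cells per well | buffer or medium = F12 with 10% FBS | incubation = 16-18 h cell attachment, then 6 h compound exposure, 37 °C | detection = luminescence read with Steady-Glo | read-out = percent activation relative to tunicamycin control | controls = tunicamycin high control, DMSO low control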
T cruzi repl: inhibitors of intracellular T. cruzi growth, primary screen, luminescence, NIH3T3 host cells; AID 1885, 2009; T. cruzi beta-gal in NIH3T3, 90 h; inhibition, % (no concentration beside the values); 300,000 tested, 1.4% active;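 active means mean inhibition across valid replicates above about 55%, limit read from the data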;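 further: signal also drops with host cell toxicity which is not excluded here; 0% = plate median of DMSO wells and 100% = zero luminescence signal; higher percent means less beta-gal luminescence so fewer parasites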
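assay system = mouse NIH/3T3 fibroblasts infected with β-gal-expressing T. cruzi Tulahuen C4 | input = 5,000 NIH/3T3 host cells per well | buffer or medium = DMEM plus 2% FBS | timing = 3 h host attachment, then at least 90 h co-culture | measured by = GalScreen luminescence, 60 min | evaluation = luminescence reflecting intracellular parasite burden, expressed as percent inhibition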
CHOP inh: inhibitors of CHOP promoter induction, primary screen, cell-based, unfolded protein response, luciferase reporter | CHO-K1 CHOP-promoter luciferase, tunicamycin-induced, 15-18 h | inhibition, % at 10 µM | 220,000 tested, 3.8% active;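 active means compounds that reduced the stress-induced luciferase reporter signal by more than about 70% of percent inhibition, limit read from the data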;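 further: 0% = tunicamycin plus vehicle and 100% = wells without tunicamycin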
Active calls of the source: *; . = no result shown. Shown is part of a subset that was picked to be rich in hits.

SMILES | Dynein transport | XBP1 UPR activ | L major viab | UPR CHOP act | T cruzi repl | CHOP inh
CCOc1ccc(-c2n[nH]c(C)c2Oc2ccccc2OC)c(O)c1 | 0.35 | -3 | 11 | -2 | -13 | 19
O=C(Nc1nnc(CSCc2ccccc2F)s1)c1cccc([N+](=O)[O-])c1 | 0.54 | 0 | 95* | 2 | -11 | -2
COc1ccc(N2CCN(C(CNC(=O)C3CCCCC3)c3cccnc3)CC2)cc1 (configuration not stated) | 0.92 | 0 | 87* | -3 | 52 | .
O=c1[nH]c2ccc(Cl)cc2c(-c2ccccc2)c1N1CCN(c2ccccn2)CC1 | -0.049 | 3 | 33 | 0 | 49 | 71*
CCOc1ccc(S(=O)(=O)N(CC(=O)N/N=C/c2cccs2)c2ccc(C)cc2)cc1 | -0.4 | -3 | 23 | 0 | -5 | 76*
CN(C)CCNC(=O)Cc1c(C(=O)O)n(C)c2ccccc12 | -0.016 | . | 94* | . | . | .
CC(Oc1ccc(F)cc1)C(=O)Nc1ccccc1N1CCCCC1 (configuration not stated) | . | -2 | . | 1 | 25 | .
CC(C)NS(=O)(=O)c1ccc(Br)c(C(=O)OC(C)C(=O)NC2CCCCC2C)c1 (configuration not stated) | . | -6 | . | 1 | -4 | .
O=C(Cc1ccccc1)N/N=C/c1ccc([N+](=O)[O-])s1 | 0.22 | 4 | 101* | 3 | 46 | -79
C/C(=N\NC(=S)Nc1ccccc1C)c1cc2ccccc2o1 | -0.5 | -3 | . | 2 | 59* | 28
Cc1ccc2c(c1)nnn2C1CCN(CC(=O)NCCc2ccccc2)CC1 | 0.16 | -5 | -4 | 0 | 8 | 23
COc1ccccc1CNC(=O)C(=O)NCC1CCCN1S(=O)(=O)c1cccs1 (configuration not stated) | . | -2 | . | -1 | 62* | .
CCOc1ccc(NC2c3ccccc3C(=O)N2Cc2ccco2)cc1 (configuration not stated) | 1.4 | -2 | 24 | 0 | 6 | 73*
Cc1c(C(=O)NC(C)C)c(-c2ccccc2)nn1-c1ccccc1 | 0.07 | -1 | -1 | 0 | -2 | 13
CCCCC(O)CN1CCC(c2ccccc2)CC1 (configuration not stated) | 0.38 | -1 | 93* | -2 | 8 | 59
COc1ccccc1C(=O)NCCC(=O)NCC1COc2ccccc2O1 (configuration not stated) | . | 0 | . | 2 | . | .
N#Cc1cc[n+](CC(=O)c2ccc(NC(=O)c3ccccc3)cc2)cc1 | -0.42 | 0 | . | 2 | -6 | 14
Cc1ccc(S(=O)(=O)N2CCCCC2)cc1NC(=O)c1ccccc1Cl | . | -4 | . | 0 | . | .
CC(=O)CC(c1ccccc1)S(=O)(=O)c1ccc([N+](=O)[O-])cc1 (configuration not stated) | . | -1 | . | 0 | -11 | .
COc1ccc2no[n+]([O-])c2c1 | -0.086 | 0 | . | 0 | -9 | 8
Cc1ccc(/C=C(\CCC(=O)O)c2nc3ccccc3s2)cc1[N+](=O)[O-] | 0.42 | 2 | -6 | 4 | 0 | 35
CC(=O)c1c(C)[nH]c(C(=O)OC(C)C(=O)Nc2ccc(C)c(S(=O)(=O)N3CCOCC3)c2)c1C (configuration not stated) | . | -3 | . | 0 | . | .
COc1ccc(S(=O)(=O)N2CCN(C(=O)c3ccco3)CC2)c(C)c1C | . | -1 | . | 1 | 5 | .
Cc1ccc(CNC(=O)CCc2ccc(S(=O)(=O)NC3CCCCC3)cc2)cc1 | 0.68 | 0 | 73* | 2 | -5 | 15
c1ccc(Nc2nc(-c3ccccc3)nc3ccccc23)cc1 | . | 0 | . | 1 | 27 | .
SMILES | Dynein transport | XBP1 UPR activ | L major viab | UPR CHOP act | T cruzi repl | CHOP inh
Cc1ccc(S(=O)(=O)C2(C(=O)N3CCN(C4CCCCC4)CC3)CC2)cc1 | -0.16 | -2 | 76* | 1 | -5 | -26
C=CCn1c2ccccc2c2nnc(SCCN3CCCCC3)nc21 | . | -1 | . | 2 | 46 | .
Cc1cccc(CNc2ncnc3ccc(-c4ccccc4Cl)cc23)c1 | . | -1 | . | -2 | . | .
Cc1ccccc1Nc1nc(-c2sc(NC(=O)c3ccco3)nc2C)cs1 | 0.15 | -2 | 48 | 4 | -18 | 32
CC1=CCP(=O)(c2ccccc2)C1 (configuration not stated) | -0.39 | 4 | -4 | -4 | -2 | 72*
CC(C)(C)c1ccc(C(=O)Nc2ccc(NC(=O)C(=O)O)cc2)o1 | -0.67 | -4 | -2 | -2 | 6 | 22
COc1cc(OC)cc(OC(=O)C2CCN(C(=O)c3ccc(F)cc3)CC2)c1 | . | -1 | . | -1 | -12 | .
O=C(CSc1nnc(CNc2ccc(F)cc2)o1)N1c2ccccc2Sc2ccccc21 | -0.62 | -2 | 65* | 1 | -3 | 31
CCNC(=O)C1OC(n2cnc3c(NCc4ccccc4)ncnc32)C(O)C1O (configuration not stated) | . | . | . | . | . | -7
CCOC(=O)c1c(C)[nH]c(=S)c(C#N)c1-c1ccc(Cl)cc1 | -0.52 | -4 | 0 | -3 | -2 | 17
O=C(Nc1ccccc1)C1=C[C@H](C2CCCCC2)C[C@H](OCc2ccc(CO)cc2)O1 | -0.46 | 2 | 38 | 2 | 20 | 11
CCOC(=O)C1(Cc2ccccc2C(F)(F)F)CCN(C2CCSC2)CC1 (configuration not stated) | -0.99 | -2 | 52* | -1 | 1 | 21
Cc1cc(-c2ccccc2)nc2cc(C(=O)N(Cc3ccccc3)Cc3ccccc3)nn12 | -0.11 | 10 | 53* | 0 | 29 | 5
CN(Cc1ccccc1)C(=O)COC(=O)CCN1C(=O)C2CC=CCC2C1=O (configuration not stated) | . | 0 | . | 4 | . | .
Cc1nc(NC(=O)C23CC4CC(CC(C4)C2)C3)sc1Cc1ccc2c(c1)OCO2 | 0.052 | 1 | 21 | 9 | 65* | -20
Cc1nn(-c2ccccc2)c(C)c1/C=N/n1c(-c2ccc(C(C)(C)C)cc2)n[nH]c1=S | -0.37 | 6 | 13 | 0 | 11 | 84*
O=C(COCc1cc(-c2ccc3c(c2)OCO3)on1)N1CCN(c2ccccc2)CC1 | . | 1 | . | 0 | -13 | .
CCN1CCN(CCCNC(=O)c2ccc(NC(=O)C3=C(C)OCCS3)cc2)CC1 | . | -7 | . | 0 | -27 | .
O=C(OCCCOC(=O)c1ccccc1O)c1ccccc1O | . | -4 | . | 1 | -4 | .
CC(C)(C)c1ccc(OCC(=O)N(Cc2cccs2)C2CCS(=O)(=O)C2)cc1 (configuration not stated) | . | -2 | . | 0 | -3 | .
CC1(C(=O)N/N=C/c2ccc([N+](=O)[O-])o2)CC1(Br)Br (configuration not stated) | -0.16 | -3 | 98* | 2 | 50 | -16
N#Cc1cnc(SCCc2ccccc2)nc1N | -0.24 | 2 | 7 | 5 | 3 | 54
